In brackets after ≈: the same amount, converted by molar mass.
How the values were obtained:
[1] = pH 8–10; cited from earlier work
P-glycoprotein (Pgp) = conditions: cited from earlier work
[2] = Kinetic solubility study of SNMSDs and EDR in SIF pH 6.8; type: physicochemical
UGT enzymes = conditions: cited from earlier work
[3] = cited from earlier work
[4] = In vitro dissolution study; type: physicochemical
Summary of the method: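 USP type II (paddle) apparatus at 37°C and 50 rpm, with 900 mL of SGF (pH 1.2) or SIF (pH 6.8). Samples were taken at 5, 15, 30, 45, 60, 90 and 120 min, with media replaced, then passed through a 0.45 µm filter and diluted with mobile phase as needed. They were quantified by HPLC-UV at 240 nm (water:methanol:acetic acid 100:100:1, 1 mL/min). Release data were fitted to zero-order, first-order, Higuchi, Hixson–Crowell and Korsmeyer–Peppas models. f1 and f2 were calculated comparing the unformulated and formulated drug profiles.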

[5] = Solubility of EDR, PM and NEF in simulated body fluids and water
[6] = Miscibility study: solubility of EDR in polymeric carrier solutions; conditions: 10% (w/v) polymer in water
[7] = system: glucuronidation of EDR in rat liver microsomes; assay: Microsomal incubation assay of EDR glucuronidation; type: in vitro ADME; conditions: SOL 1%
[8] = dissolution profiles in SGF vs SIF

CC1=NN(c2ccccc2)C(=O)C1 [EDR, 3-methyl-1-phenyl-2-pyrazolin-5-one]
degradation at alkaline conditions [1]: dramatic degradation | substrate of P-glycoprotein (Pgp) (P-glycoprotein (Pgp)): substrate | solubility [2]: 2290 ± 320 µg/mL (≈ 13.1 mM) | substrate of UGT enzymes (UGT enzymes): substrate | solubility in SGF [3]: 8260 ± 1420 µg/mL (≈ 47.4 mM) | release kinetic model followed ([4]; SGF): Hixson–Crowell | release kinetics: First order ([4]; SGF): 0.834 | release kinetics: Higuchi matrix ([4]; SGF): 0.8501 | release kinetics: Hixson–Crowell ([4]; SGF): 0.9216 | release kinetics: Korsmeyer–Peppas ([4]; SGF): 0.8636 | release kinetics: Zero order ([4]; SGF): 0.6077 | release / dissolution in SGF ([4]; SGF (pH 1.2), within 15 min): 100% | release kinetic model followed ([4]; SIF): Korsmeyer–Peppas | release kinetics: First order ([4]; SIF): 0.9609 | release kinetics: Higuchi matrix ([4]; SIF): 0.97 | release kinetics: Hixson–Crowell ([4]; SIF): 0.9718 | release kinetics: Korsmeyer–Peppas ([4]; SIF): 0.9895 | release kinetics: Zero order ([4]; SIF): 0.7947 | release mechanism ([4]; SIF): anomalous transport (non-Fickian) | release in SIF ([4]; SIF (pH 6.8), in 120 min): 85% | f1 value (dissimilarity factor) [4, 8]: 26 | f2 value (similarity factor) [4, 8]: 14 | dissolution ([4]; within 15 min in the 900 mL of dissolution media): 100% | solubility in SGF (pH 1.2) compared to solubility in water ([5]; SGF pH 1.2): 4.46 fold | solubility in SIF compared to solubility in water ([5]; SIF pH 6.8 and 7.4): insignificant difference

hydroxypropyl-β-cyclodextrin [HP-β-CD]
improvement in the aqueous solubility of EDR [6]: 3.49 fold

CC1(C)C2CCC1(C)C(O)C2 (stereo not drawn) [borneol]
inhibitory effect on glucuronidation of EDR [7]: 37.56%

Reference: article PMC6038876 (Drug Design, Development and Therapy, 2018)
